Measurements: ChEMBL document CHEMBL1134739, “Synthesis, biological activity and comparative analysis of DNA binding affinities and human DNA topoisomerase I inhibitory activities of novel 12-alkoxy-benzo[c]phenanthridinium salts” (Bioorg Med Chem Lett, 2001)

Key:
[1] = test system: Nucleic Acid; assay: Compound was tested for its binding affinity towards poly(AT); type: nucleic-acid assay
Procedure, shortened: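 Double-stranded poly(dA-dT)·poly(dA-dT) concentration set using a molar extinction coefficient of 13,900 M^-1 cm^-1. Binding was followed by recording UV–vis spectra.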

[2] = test system: MCF7; assay: Compound was tested for cytotoxicity against MCF-7 human solid tumor cell line; NA=Not active; type: functional, cell-based
Procedure, shortened: (§1)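 MTT assay on adherent solid tumor lines. Drug added 24 h after plating at nine concentrations, then 72 h growth with drug. MTT (2.5 mg/mL solution in PBS) added for 3 h, medium aspirated, formazan dissolved in DMSO, absorbance read at 570 nm. IC50 taken from dose/inhibition curves.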

[3] = test system: HT-29; assay: (§2) Compound was tested for cytotoxicity against HT-29 human solid tumor cell line; type: functional, cell-based
Procedure, shortened: (§3)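 MTT assay: drugs added 24 h after plating at nine concentrations; cells grown 72 h with drug, then MTT (2.5 mg/mL solution in PBS) added for 3 h. Formazan dissolved in DMSO, absorbance read at 570 nm. IC50 taken from dose/inhibition curves.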

[4] = test system: Nucleic Acid; assay: Compound was tested for its binding affinity towards calf thymus DNA; type: nucleic-acid assay; conditions: Bos taurus
Procedure, shortened: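 Calf thymus DNA concentration set using a molar extinction coefficient of 13,200 M^-1 cm^-1. Binding was followed by recording UV–vis spectra.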

[5] = test system: Nucleic Acid; assay: Compound was tested for its binding affinity towards poly(GC); type: nucleic-acid assay
Procedure, shortened: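 Double-stranded poly(dG-dC)·poly(dG-dC) concentration set using a molar extinction coefficient of 13,200 M^-1 cm^-1. Binding was followed by recording UV–vis spectra.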

[6] = test system: Caov-3 cell line; assay: Compound was tested for cytotoxicity against CaOv3 human solid tumor cell line; NA=Not active; type: functional, cell-based; procedure, shortened: as §1
[7] = test system: MCF7; assay: (§4) Compound was tested for cytotoxicity against MCF-7 human solid tumor cell line; type: functional
[8] = test system: HT-29; assay: as §2; type: functional
[9] = test system: Caov-3 cell line; assay: (§5) Compound was tested for cytotoxicity against CaOv3 human solid tumor cell line; type: functional; procedure, shortened: as §3
[10] = test system: A549; assay: (§6) Compound was tested for cytotoxicity against A-549 human solid tumor cell line; type: functional
[11] = test system: A549; assay: as §6; type: functional, cell-based; procedure, shortened: as §3
[12] = test system: MCF7; assay: as §4; type: functional, cell-based; procedure, shortened: as §3
[13] = test system: Caov-3 cell line; assay: as §5; type: functional, cell-based; procedure, shortened: as §3

SMILES	K [1] [M⁻¹]	K [4] [M⁻¹]	K [5] [M⁻¹]	IC50 [2]	IC30 [3] [nM]	IC50 [6]	IC30 [7] [nM]	IC30 [8] [nM]	IC30 [9] [nM]	IC30 [10] [nM]	IC50 [11] [nM]	IC50 [12] [nM]	IC50 [13] [nM]
CCOc1cc2c3cc(OC)c(OC)cc3c[n+](C)c2c2cc(OC)c(OC)cc12	2.5e+06	250000	100000		2000				500		80	2000	
CCOc1cc2c3cc(OC)c(OC)cc3c[n+](C)c2c2cc(OC)c(OS(C)(=O)=O)cc12.CS(=O)(=O)[O-]	50000	250000	53000	Not Active		Not Active		1000			500		
COc1cc2c(ccc3c4cc(OC)c(OC)cc4c[n+](C)c23)cc1O [FAGARONINE]	1e+06	1e+06	1.1e+06		9000						100	4000	500

Now from value to compound, other results behind:

K [1] [M⁻¹]	K [4] [M⁻¹]	K [5] [M⁻¹]	SMILES	IC50 [2]	IC30 [3] [nM]	IC50 [6]	IC30 [7] [nM]	IC30 [8] [nM]	IC30 [9] [nM]	IC30 [10] [nM]	IC50 [11] [nM]	IC50 [12] [nM]	IC50 [13] [nM]
300000	250000	60000	CCOc1cc2c3cc(OC)c(OC)cc3c[n+](C)c2c2cc(OC)c(O)cc12.[I-]	Not Active	5000	Not Active							
700000	700000	50000	CCOc1cc2c3cc(OC)c(OC)cc3c(C)[n+](C)c2c2cc(OC)c(OC)cc12				1000	9000	10000	10000			
